From ChEMBL document CHEMBL1806428, “Design and synthesis of spiro derivatives of parthenin as novel anti-cancer agents” (Eur J Med Chem, 2011)
The source made the active and inactive calls. The rule behind the calls is not given here.

Legend:
[1] = system: PC-3; experiment: Cytotoxicity against human PC3 cells assessed as cell growth after 48 hrs by sulforhodamine B assay; type: functional, cell-based; details: Homo sapiens, PC-3, 48 h
How it was run: (§1)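 Log-phase cells seeded at 10^4/well and allowed to attach for 24 h at 37 °C, 5% CO2. Exposed for 48 h to 0.1–100 (1:10 serial dilutions), four replicate wells per condition. Fixed with cold 50% TCA for 1 h at 4 °C, stained with sulforhodamine B, dye dissolved in Tris, OD read at 540 nm. Blank-subtracted growth expressed relative to untreated cells (100%); IC50 reported.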

[2] = system: Mus musculus; experiment: Toxicity in ip dosed Swiss albino mouse transplanted with mouse EAC cells assessed as mortality administered for 9 days; type: organism-based, Ehrlich; details: in vivo, 216 h
How it was run: (§2)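 EAC ascites model: mice of the same sex, 20 ± 3 g, injected intraperitoneally with 1 × 10^7 cells from a donor bearing 8–10 day old ascites tumor (day 0). Randomised the next day, 7 per test group and 10 controls. Doses were suspended in 1% gum acacia and given i.p. for nine consecutive days; controls received saline 0.2 mL i.p. On day 12, ascitic fluid volume and tumor cell count were measured, and % inhibition was calculated from cell number versus control.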

[3] = system: SW-620; experiment: Cytotoxicity against human SW620 cells assessed as cell growth after 48 hrs by sulforhodamine B assay; type: functional, cell-based; details: Homo sapiens, SW-620, 48 h; how it was run: as §1
[4] = system: Mus musculus; experiment: Toxicity in Swiss albino mouse transplanted with EAC cells assessed as mortality at 50 mg/kg, ip administered for 9 days measured on day 2nd; type: organism-based, Ehrlich; parameters: dose 50 mg/kg, route intraperitoneal; details: in vivo, 216 h; how it was run: as §2
[5] = Antitumor activity against mouse EAC cells transplanted in Swiss albino mouse assessed as decrease in astic fluid volume at 10 mg/kg, ip administered for 9 days (reference value: 4.57+/-0.39 mL); type: functional, Ehrlich; details: route intraperitoneal; how it was run: as §2
[6] = system: Ehrlich; experiment: Antitumor activity against mouse EAC cells transplanted in ip dosed Swiss albino mouse assessed as tumor growth inhibition administered for 9 days; type: functional, organism-based; how it was run: as §2
[7] = system: Mus musculus; experiment: Toxicity in Swiss albino mouse model of Ehrlich Ascites tumor assessed as mortality at 50 mg/kg, ip administered for 9 days measured on second day; type: organism-based; parameters: dose 50 mg/kg, route intraperitoneal; details: in vivo, 216 h
[8] = Antitumor activity against mouse Ehrlich Ascites tumor xenografted in Swiss albino mouse assessed as tumor growth inhibition at 10 mg/kg, ip administered for 9 days measured on day 13; type: functional; details: route intraperitoneal, read-out: GI
[9] = system: Ehrlich; experiment: Antitumor activity against mouse EAC cells transplanted in Swiss albino mouse assessed as decrease in tumor cells in ascetic fluid at 10 mg/kg, ip administered for 9 days (reference value: 4.57+/-0.39 mL); type: functional, organism-based; parameters: dose 10 mg/kg; how it was run: as §2
[10] = system: DU-145; experiment: Cytotoxicity against human DU145 cells assessed as cell growth after 48 hrs by sulforhodamine B assay; type: functional, cell-based; details: Homo sapiens, DU-145, 48 h; how it was run: as §1
[11] = system: Mus musculus; experiment: Toxicity in Swiss albino mouse model of Ehrlich Ascites tumor assessed as mortality at 25 mg/kg, ip administered for 9 days measured on fourth day; type: organism-based; parameters: dose 25 mg/kg, route intraperitoneal; details: in vivo, 216 h
[12] = system: Mus musculus; experiment: Toxicity in Swiss albino mouse transplanted with EAC cells assessed as mortality at 25 mg/kg, ip administered for 9 days measured on day 4th; type: organism-based, Ehrlich; parameters: dose 25 mg/kg, route intraperitoneal; details: in vivo, 216 h; how it was run: as §2
[13] = Antitumor activity against mouse EAC cells transplanted in Swiss albino mouse assessed as tumor growth inhibition at 10 mg/kg, ip administered for 9 days (reference value: 4.57+/-0.39 mL); type: functional; details: Ehrlich, 216 h, route intraperitoneal, read-out: GI; how it was run: as §2
[14] = system: Mus musculus; experiment: Toxicity in Swiss albino mouse transplanted with mouse EAC cells assessed as mortality at 25 mg/kg, ip administered for 9 days measured on day 2nd; type: organism-based, Ehrlich; parameters: dose 25 mg/kg, route intraperitoneal; details: in vivo, 216 h; how it was run: as §2
[15] = Antitumor activity against mouse Ehrlich Ascites tumor xenografted in Swiss albino mouse assessed as decrease in tumor weight at 10 mg/kg, ip administered for 9 days (reference value: 1708+/-51.07 mg); type: functional; details: route intraperitoneal
[16] = system: Mus musculus; experiment: Toxicity in Swiss albino mouse transplanted with mouse EAC cells assessed as mortality at 50 mg/kg, ip administered for 9 days measured on day 3rd; type: organism-based, Ehrlich; parameters: dose 50 mg/kg, route intraperitoneal; details: in vivo, 216 h; how it was run: as §2
[17] = system: SW-620; experiment: Cell cycle arrest in human SW620 cells assessed as increase in sub-G1 DNA content at 1 uM after 24 hrs using propidium iodide staining by flow cytometry (reference value: 3.45%); type: functional
[18] = system: SW-620; experiment: Induction of apoptosis in human SW620 cells assessed as blockage of G1-phase at 50 uM after 24 hrs using propidium iodide staining by flow cytometry; type: functional, cell-based
[19] = system: SW-620; experiment: Induction of apoptosis in human SW620 cells assessed as DNA fragmentation at 50 uM after 24 hrs by gel electrophoresis; type: functional, cell-based
How it was run: (§3)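 SW-620 cells (2 × 10^6 per 60 mm plate) treated for 24 h at 10, 50 or 100. Pellets lysed in 10 mM EDTA, 50 mM Tris pH 8.0, 0.5% SDS and proteinase K 0.5 mg/mL at 50 °C for 1 h. DNA heated briefly to 70 °C and run on 1.5% agarose at 50 V for 2–3 h. Untreated cells served as control; camptothecin as positive control.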

[20] = system: Mus musculus; experiment: Toxicity in Swiss albino mouse model of Ehrlich Ascites tumor assessed as mortality at 200 mg/kg, ip administered for 9 days measured on third day; type: organism-based; parameters: dose 200 mg/kg, route intraperitoneal; details: in vivo, 216 h
[21] = Partition coefficient, log P of the compound; type: physicochemical; details: octanol/water
[22] = Antitumor activity against mouse Ehrlich Ascites tumor xenografted in Swiss albino mouse assessed as decrease in tumor weight at 100 mg/kg, ip administered for 9 days (reference value: 1708+/-51.07 mg); type: functional; details: route intraperitoneal
[23] = biological target: Transcription factor p65 (Homo sapiens) (UniProt Q04206); experiment: Inhibition of NF-kappaB p65 subunit transcriptional activity in human SW620 cells at 5 uM by Western blot analysis; type: cell-based; details: SW-620
How it was run: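 SW-620 cells (5 × 10^6) exposed to 5 for the indicated times. Washed in ice-cold PBS, lysed in Hepes pH 7.9 buffer with KCl, EDTA, EGTA, DTT, PMSF, NaF, vanadate and protease inhibitors, then NP-40 0.5%. Cytosol taken after 8000 × g. Nuclear fraction extracted with 20% glycerol and 0.4 M KCl on ice for 30 min, spun at 13,000 × g. NF-κB assessed by western blot.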

[24] = Antitumor activity against mouse Ehrlich Ascites tumor xenografted in Swiss albino mouse assessed as decrease in tumor weight at 50 mg/kg, ip administered for 9 days (reference value: 1708+/-51.07 mg); type: functional; details: route intraperitoneal
[25] = Antitumor activity against mouse EAC cells transplanted in Swiss albino mouse assessed as decrease in astic fluid volume at 50 mg/kg, ip administered for 9 days (reference value: 4.57+/-0.39 mL); type: functional, Ehrlich; details: route intraperitoneal
[26] = system: SW-620; experiment: Cell cycle arrest in human SW620 cells assessed as increase in sub-G1 DNA content at 5 uM after 24 hrs using propidium iodide staining by flow cytometry (reference value: 3.45%); type: functional
[27] = system: SW-620; experiment: Induction of apoptosis in human SW620 cells assessed as DNA fragmentation at 100 uM after 24 hrs by gel electrophoresis; type: functional, cell-based; how it was run: as §3
[28] = Antitumor activity against mouse Ehrlich Ascites tumor xenografted in Swiss albino mouse assessed as tumor growth inhibition at 25 mg/kg, ip administered for 9 days measured on day 13; type: functional; details: route intraperitoneal, read-out: GI
[29] = Antitumor activity against mouse EAC cells transplanted in Swiss albino mouse assessed as tumor growth inhibition at 50 mg/kg, ip administered for 9 days (reference value: 4.57+/-0.39 mL); type: functional; details: Ehrlich, 216 h, route intraperitoneal, read-out: GI
[30] = system: Ehrlich; experiment: Antitumor activity against mouse EAC cells transplanted in Swiss albino mouse assessed as decrease in tumor cells in ascetic fluid at 25 mg/kg, ip administered for 9 days (reference value: 4.57+/-0.39 mL); type: functional, organism-based; parameters: dose 25 mg/kg
[31] = system: Ehrlich; experiment: Antitumor activity against mouse EAC cells transplanted in Swiss albino mouse assessed as decrease in tumor cells in ascetic fluid at 100 mg/kg, ip administered for 9 days (reference value: 4.57+/-0.39 mL); type: functional, organism-based; parameters: dose 100 mg/kg
[32] = system: SW-620; experiment: Cell cycle arrest in human SW620 cells assessed as increase in sub-G1 DNA content at 50 uM after 24 hrs using propidium iodide staining by flow cytometry (reference value: 3.45%); type: functional
[33] = Antitumor activity against mouse EAC cells transplanted in Swiss albino mouse assessed as tumor growth inhibition at 25 mg/kg, ip administered for 9 days (reference value: 4.57+/-0.39 mL); type: functional; details: Ehrlich, 216 h, route intraperitoneal, read-out: GI
[34] = Antitumor activity against mouse Ehrlich Ascites tumor xenografted in Swiss albino mouse assessed as tumor growth inhibition at 50 mg/kg, ip administered for 9 days measured on day 13; type: functional; details: route intraperitoneal, read-out: GI
[35] = Antitumor activity against mouse Ehrlich Ascites tumor xenografted in Swiss albino mouse assessed as tumor growth inhibition at 100 mg/kg, ip administered for 9 days measured on day 13; type: functional; details: route intraperitoneal, read-out: GI
[36] = system: Mus musculus; experiment: Antitumor activity against mouse Ehrlich Ascites tumor xenografted in ip dosed Swiss albino mouse assessed as tumor growth administered for 9 days; type: functional, organism-based
[37] = Antitumor activity against mouse EAC cells transplanted in Swiss albino mouse assessed as tumor growth inhibition at 100 mg/kg, ip administered for 9 days (reference value: 4.57+/-0.39 mL); type: functional; details: Ehrlich, 216 h, route intraperitoneal, read-out: GI
[38] = Antitumor activity against mouse EAC cells transplanted in Swiss albino mouse assessed as decrease in astic fluid volume at 25 mg/kg, ip administered for 9 days (reference value: 4.57+/-0.39 mL); type: functional, Ehrlich; details: route intraperitoneal
[39] = Antitumor activity against mouse EAC cells transplanted in Swiss albino mouse assessed as decrease in astic fluid volume at 100 mg/kg, ip administered for 9 days (reference value: 4.57+/-0.39 mL); type: functional, Ehrlich; details: route intraperitoneal
[40] = Antitumor activity against mouse Ehrlich Ascites tumor xenografted in Swiss albino mouse assessed as decrease in tumor weight at 25 mg/kg, ip administered for 9 days (reference value: 1708+/-51.07 mg); type: functional; details: route intraperitoneal
[41] = system: Ehrlich; experiment: Antitumor activity against mouse EAC cells transplanted in Swiss albino mouse assessed as decrease in tumor cells in ascetic fluid at 50 mg/kg, ip administered for 9 days (reference value: 4.57+/-0.39 mL); type: functional, organism-based; parameters: dose 50 mg/kg
[42] = system: Mus musculus; experiment: Toxicity in Swiss albino mouse transplanted with EAC cells assessed as mortality at 200 mg/kg, ip administered for 9 days measured on day 3rd; type: organism-based, Ehrlich; parameters: dose 200 mg/kg, route intraperitoneal; details: in vivo, 216 h; how it was run: as §2
[43] = system: SW-620; experiment: Cell cycle arrest in human SW620 cells assessed as increase in sub-G1 DNA content at 10 uM after 24 hrs using propidium iodide staining by flow cytometry (reference value: 3.45%); type: functional

Chain of Transcription factor p65 (Homo sapiens) (Q04206 whole entry): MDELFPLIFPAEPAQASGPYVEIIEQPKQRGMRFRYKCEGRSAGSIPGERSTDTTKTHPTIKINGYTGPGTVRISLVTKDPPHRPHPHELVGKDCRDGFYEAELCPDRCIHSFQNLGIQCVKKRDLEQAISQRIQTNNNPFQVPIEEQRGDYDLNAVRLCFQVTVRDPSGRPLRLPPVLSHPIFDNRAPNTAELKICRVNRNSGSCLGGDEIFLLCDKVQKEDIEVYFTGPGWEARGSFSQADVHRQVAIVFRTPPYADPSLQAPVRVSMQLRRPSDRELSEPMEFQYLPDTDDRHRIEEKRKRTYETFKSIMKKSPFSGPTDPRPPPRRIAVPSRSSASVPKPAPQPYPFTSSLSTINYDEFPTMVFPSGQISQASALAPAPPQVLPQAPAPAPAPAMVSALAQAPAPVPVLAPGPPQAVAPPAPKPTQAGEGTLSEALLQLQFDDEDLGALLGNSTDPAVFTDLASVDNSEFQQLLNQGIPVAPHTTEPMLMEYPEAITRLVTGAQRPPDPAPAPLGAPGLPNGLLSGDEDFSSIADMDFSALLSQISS

C=C1C(=O)O[C@@H]2[C@H]1CC[C@H](C)[C@]1(O)C=CC(=O)[C@@]21C [PARTHENIN]
IC50 [1]: 40.3 µM
Activity [2]: Toxic
IC50 [3]: 38.7 µM
Activity [4]: Toxic
Activity [5]: 3.92 mL
growth inhibition (GI) [6]: Dose-dependent effect
Activity [7]: Toxic
inhibition in vivo at 10 mg/kg [8]: 9.69%
Activity [9]: Active
IC50 [10]: 31.1 µM
Activity [11]: Toxic
Activity [12]: Toxic
inhibition in vivo at 10 mg/kg [13]: 12%
Activity [14]: Toxic
Activity [15]: 1542.86 mg
Activity [16]: Toxic

C[C@H]1CC[C@@H]2[C@@H](OC(=O)[C@]23CC(c2c4ccccc4cc4ccccc24)=NO3)[C@]2(C)C(=O)C=C[C@@]12O
IC50 [1]: 4.9 µM
Activity [17]: 6.58%
Activity [18]: Active
Activity [2]: Toxic
IC50 [3]: 4.3 µM
Activity [19]: Active
Activity [20]: Toxic
logP [21]: 3.71
Activity [22]: 1108.57 mg
inhibition [23]: Active
Activity [5]: 4.07 mL
Activity [24]: 1332.14 mg
growth inhibition (GI) [6]: Dose-dependent effect
Activity [25]: 2.85 mL
Activity [26]: 33.09%
Activity [27]: Active
inhibition in vivo at 25 mg/kg [28]: 15.4%
inhibition in vivo at 50 mg/kg [29]: 27.2%
inhibition in vivo at 10 mg/kg [8]: 9.44%
Activity [30]: Active
Activity [31]: Active
Activity [32]: 55%
inhibition in vivo at 25 mg/kg [33]: 19.2%
Activity [9]: Active
IC50 [10]: 4.6 µM
inhibition in vivo at 50 mg/kg [34]: 22%
inhibition in vivo at 10 mg/kg [13]: 7.74%
inhibition in vivo at 100 mg/kg [35]: 35.1%
growth inhibition (GI) [36]: Dose-dependent effect
inhibition in vivo at 100 mg/kg [37]: 60.5%
Activity [38]: 3.62 mL
Activity [15]: 1547.14 mg
Activity [39]: 2.07 mL
Activity [40]: 1445.71 mg
Activity [41]: Active
Activity [42]: Toxic
Activity [43]: 33.2%
